Source: PubChem
Sampled rows, rich in hits. Any-hit rate of the full collection: about 3.7%.
MPTP block: permeability transition pore inhibition; isolated mouse mitochondria, Ca2+ swelling absorbance, 30 min; inhibition, % at 10 µM; 1.4% of 360,000 active; AID 602449;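 active = inhibition of 50% or more, scaled per plate between neutral and stimulator controls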
GRIN3A LBD mod: modulates the human NR3A ligand-binding domain; NR3A LBD differential scanning fluorimetry, Tm shift; 0% = protein alone, 100% = glycine-bound protein; Tm shift relative to glycine control, % at 25 µM; 2.5% of 340,000 active;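 active = melting temperature shift of at least 10% of the positive control shift, at one fixed dose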
proCasp3 act: procaspase-3 (human) activation; P42574; recombinant procaspase-3 D3A, Ac-DEVD-pNA absorbance 405 nm; activation, % at 8.5 µM; 0.11% of 330,000 active;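 active = activation above the mean of all tested compounds plus 3 SD, cut at about 21% in these data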
Target sequence (P42574 whole entry D9A/D28A/D175A): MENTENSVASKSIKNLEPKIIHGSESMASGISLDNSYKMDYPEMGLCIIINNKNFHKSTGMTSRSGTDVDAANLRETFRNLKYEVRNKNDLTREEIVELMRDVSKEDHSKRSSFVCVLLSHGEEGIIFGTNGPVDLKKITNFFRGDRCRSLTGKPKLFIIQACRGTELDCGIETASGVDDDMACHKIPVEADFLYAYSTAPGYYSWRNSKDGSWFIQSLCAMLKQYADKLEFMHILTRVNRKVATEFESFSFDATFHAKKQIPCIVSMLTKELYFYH
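assay system = Procaspase-3 D3A mutant | signal = absorbance at 405 nm, 0 and 120 min | times = 1 h preincubation plus 2 h reaction at 25 °C | repeats = single replicate | read-out = % activation between DMSO and enzyme-spiked controls | medium = Zinc-free HEPES saline buffer with Triton X-100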
aDG glyco up: alpha-DG glycosylation activation; Pro5-aDG cells, alpha-DG glycosylation AlphaScreen (IIH6); 0% Pro5, 100% B10-LARGE cell signal; activation, % at 10 µM; 0.22% of 360,000 active;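 active = activation of at least 8% versus controls, or a plate z-score of at least 8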;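 note: Pro5 are CHO cells carrying HIG-tagged alpha-DG that lacks glycosylation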
procasp7 counter: counter-screen for procaspase-3 activators: activators of human procaspase-7; P55210; recombinant procaspase-7, Ac-DEVD-pNA absorbance 405 nm; D23A/D198A/D206A triple mutant, cannot self-cleave; scale: DMSO 0, 5 µM enzyme 100; activation, % at 8.5 µM; 0.093% of 330,000 active; AID 463210;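 active = percent activation above the screen-wide mean plus 3 SD, cut at about 25% in these data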
Target sequence (P55210 whole entry D23A/D198A/D206A): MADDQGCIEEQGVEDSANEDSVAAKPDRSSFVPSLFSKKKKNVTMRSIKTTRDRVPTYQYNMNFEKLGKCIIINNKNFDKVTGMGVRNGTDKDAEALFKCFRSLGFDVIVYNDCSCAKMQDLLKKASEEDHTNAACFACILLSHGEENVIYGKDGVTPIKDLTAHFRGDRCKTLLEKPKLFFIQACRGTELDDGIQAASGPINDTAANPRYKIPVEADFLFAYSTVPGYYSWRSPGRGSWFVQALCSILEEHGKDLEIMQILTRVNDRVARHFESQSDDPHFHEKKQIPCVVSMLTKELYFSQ
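System: Uncleavable procaspase-7 mutant enzyme; Amount: 2 µM procaspase-7 mutant as dispensed; Schedule: 1 h compound preincubation, 2 h substrate cleavage, 25 °C; Measured by: 405 nm absorbance of p-nitroaniline; Evaluation: percent activation from buffer-corrected 0–120 min absorbance change; Control set: low DMSO alone, high DMSO plus 5 µM PC-7.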
Each line names hits and unclear results; the compound was inactive in the other large screens.

CCN1CCN(Cc2ccccc2C)CC1	GRIN3A LBD mod 40
c1ccc(C2OCCN3CCCCC23)cc1 (stereo unspecified)	GRIN3A LBD mod 11
COC1C(OC(=O)c2ccc(C)[nH]2)C(O)C(Oc2ccc3c(O)c(NC(=O)c4ccc(O)c(CC=C(C)C)c4)c(=O)oc3c2Cl)OC1(C)C (stereo unspecified)	GRIN3A LBD mod 20
CCN1CCN(Cc2ccc(C)cc2C)CC1	none
Nc1ccc(-c2ccc(N)cc2)cc1	none (no result: proCasp3 act, procasp7 counter)
c1ccc2c3c([nH]c2c1)C1(CCNCC1)NCC3	none
COc1ccc(NC(=O)c2cc([N+](=O)[O-])ccc2N2CCNCC2)cc1	none
Oc1cc(O)cc(/C=C/c2ccc(O)cc2O)c1	GRIN3A LBD mod 11
CCN(CC)CCCN=Cc1c(O)n(-c2cccc(C)c2C)c(=O)[nH]c1=O	GRIN3A LBD mod 11
N=C(N)c1c(O)n(C2CCCCC2)c(=O)n(C2CCCCC2)c1=O	GRIN3A LBD mod 18
COC(=O)C1=C(c2cc3ccccc3s2)C[C@@H]2CC[C@H]1N2C(=O)N1CCC(C)CC1	none
Cc1c2ccncc2c(C)c2c1[nH]c1ccccc12	none
O=c1[nH]c(=S)n(-c2ccccc2F)c(O)c1C=NCc1ccco1	GRIN3A LBD mod 14
Cc1cccc(NP(=O)(Oc2ccccc2F)Oc2ccccc2F)c1C	GRIN3A LBD mod 24
CC(C)c1onc(C(=O)N2CCC3(CC2)OCCO3)c1[N+](=O)[O-]	GRIN3A LBD mod 16
C=CCn1c(O)c(C(C)=Nc2cccc(C(=O)O)c2)c(=O)[nH]c1=O	none
O=c1[nH]c(=O)n(Cc2ccccc2)c(O)c1/C=C1\C=Nc2ccccc21	GRIN3A LBD mod 10
CCOCN(C(=O)CCl)c1c(C)cccc1CC	none
O=[N+]([O-])c1oc2ccc3ccccc3c2c1CCO	none (no result: proCasp3 act, procasp7 counter)
NS(=O)(=O)c1ccc(N=Nc2c(O)[nH]c(=S)[nH]c2=O)cc1	none
Cc1ccc(OP(=O)(NCc2ccccc2)Oc2ccc(C)cc2)cc1	GRIN3A LBD mod 13
COc1ccc(-c2cc(=NCC(=O)O)c3ccccc3o2)cc1	GRIN3A LBD mod 13
O=C(N/N=C/c1c(O)n(C2CCCCC2)c(=S)[nH]c1=O)c1ccccc1O	GRIN3A LBD mod 22
O=c1[nH]c(=S)[nH]c(O)c1N=Nc1cc(S(=O)(=O)Nc2ccc(Cl)cc2)ccc1Cl	GRIN3A LBD mod 13
O=[N+]([O-])c1ccc(N2CCCCCC2)c2ncccc12	GRIN3A LBD mod 21
O=C(c1ccccc1F)N1C[C@H]2C[C@@H](C1)c1cccc(=O)n1C2	none
Cc1cc(C)cc(N2C(=O)NC(=O)/C(=C\C=C\c3ccco3)C2=O)c1	GRIN3A LBD mod 12
Cc1ccc(C2=NN(CCC(=O)N3CCC4(CC3)OCCO4)C(=O)CC2)cc1	none
CCN(CC)c1ccc(/C=C2/C(=O)NC(=O)N(CC3CCCO3)C2=O)cc1 (stereo unspecified)	none
COc1ccc(C)cc1NC1=NCCCS1	none
CC1C(c2ccccc2)OCCN1C (stereo unspecified)	GRIN3A LBD mod 11 (no result: proCasp3 act, procasp7 counter)
CC(C)C[C@@H]1COc2cccc(N3CCN(C)CC3)c2S(=O)(=O)N1	none (no result: GRIN3A LBD mod, proCasp3 act, procasp7 counter)
O=C1OCCC1C(=O)c1ccccc1 (stereo unspecified)	none (no result: GRIN3A LBD mod, proCasp3 act, procasp7 counter)
Nc1c(C(=O)OCc2ccccc2)c2nc3ccccc3nc2n1Cc1cccs1	GRIN3A LBD mod 14
CCCNC(=O)N1[C@H]2CC[C@@H]1C(C(=O)OC)=C(c1ccc(Cl)c(C(F)(F)F)c1)C2	GRIN3A LBD mod 24
c1nc2nc3c(c(N4CCNCC4)n2n1)CCCC3	none (no result: MPTP block, aDG glyco up)
O=C1CN(O)C(c2ccccc2Cl)=c2cc(Br)ccc2=N1	none
O=c1c(C=NCc2cccs2)c(O)n(C2CCCCC2)c(=O)n1C1CCCCC1	none
Nc1c(C(=O)NCCc2ccccc2)c2nc3ccccc3nc2n1CCN1CCOCC1	GRIN3A LBD mod 12
O=C(Nc1cccc(C(F)(F)F)c1)c1cccn(Cc2ccc3c(c2)OC(F)(F)O3)c1=O	GRIN3A LBD mod 25
COc1ccc(-c2cc(=NCCCCCC(=O)O)c3cc(C)ccc3o2)cc1	none (no result: proCasp3 act, procasp7 counter)
COC(=O)C1=C(N)Oc2c(c(=O)oc3ccccc23)[C@]12C(=O)N(C)c1ccccc12	GRIN3A LBD mod 17
c1ccc2c(c1)[nH]c1cnccc12	GRIN3A LBD mod 14
Cc1cccc(C)c1NC(=O)c1cccn(Cc2ccc3c(c2)OC(F)(F)O3)c1=O	none
CCN(CC)c1ccc(/C=C2\C(=O)NC(=O)N(Cc3ccco3)C2=O)cc1	GRIN3A LBD mod 24
Cc1c(N=Cc2c(O)n(Cc3ccccc3)c(=O)[nH]c2=O)c(=O)n(-c2ccccc2)n1C	none
C[N+](C)(C)CC(=O)O	GRIN3A LBD mod 13
C=CCn1c(O)c(C(C)=Nc2cccc(C(F)(F)F)c2)c(=O)[nH]c1=O	GRIN3A LBD mod 12
CC1([N+](=O)[O-])COP(=O)(NCc2cccnc2)OC1 (stereo unspecified)	none (no result: proCasp3 act, procasp7 counter)
Cc1ccc(N2C(=O)NC(=O)/C(=C/C=C/c3ccco3)C2=O)cc1	none
Cc1c(N=Nc2c(O)n(Cc3ccccc3)c(=O)[nH]c2=O)c(=O)n(-c2ccccc2)n1C	GRIN3A LBD mod 15
CC(C)Oc1cc(-n2c(=S)[nH]c3ccccc3c2=O)c(Cl)cc1Cl	none
C=CCN1C(=O)NC(=O)/C(=C/c2ccc(N(C)C)c(Br)c2)C1=O	none
O=C1C=C2c3ccccc3CC(C(=O)O)C2CC1 (stereo unspecified)	none (no result: GRIN3A LBD mod, proCasp3 act, procasp7 counter)
O=C(N/N=C/C1C(=O)NC(=S)N(c2ccccc2)C1=O)c1cc(Br)c(O)c(Br)c1 (stereo unspecified)	none
CCn1c(=O)n(CC(=O)N2CCC3(CC2)OCCO3)c(=O)c2ccccc21	GRIN3A LBD mod 14
C=C1C(O)[C@@H]2O[C@]3(CC[C@H](/C=C/C(C)[C@@H]4CC(C)=CC5(O[C@H](C[C@@](C)(O)C(=O)O)CCC5O)O4)O3)CC[C@H]2O[C@@H]1C(O)CC(C)[C@H]1OC2(CCCCO2)CCC1C (stereo partly specified)	GRIN3A LBD mod 13 (no result: MPTP block, aDG glyco up)
CCN1CCC(NCC2CCCCC2)CC1	none
CCOc1ccc(NC(=O)c2ccc(NC(=O)COC(=O)Cc3ccccc3)cc2)cc1	GRIN3A LBD mod 17
Cc1ccc(NP(=O)(Oc2ccccc2)Oc2ccccc2)cc1	none (no result: proCasp3 act, procasp7 counter)
O=C(Nc1ccc(C(F)(F)F)cc1)c1cccn(Cc2ccc3c(c2)OC(F)(F)O3)c1=O	GRIN3A LBD mod 25
CN(C)C(=S)SSC(=S)N(C)C	GRIN3A LBD mod 19
OC1CCCCC1N1CCC(c2ccccc2)CC1 (stereo unspecified)	none
COC(=O)C1=C(c2ccc(F)cc2OCc2ccccc2)C[C@@H]2CC[C@H]1N2C(=O)NCc1cc(C)oc1C(F)(F)F	none
